Results published in ChEMBL document CHEMBL3414569, “Amino acid modified xanthone derivatives: novel, highly promising membrane-active antimicrobials for multidrug-resistant Gram-positive bacterial infections” (J Med Chem, 2015).
Converted amounts (≈) assume the structure as drawn. The source made the active and inactive calls. The calls are words filed in the database; no cut-off is given here.

What was measured:
Staphylococcus aureus [1] = test: Antimicrobial activity against methicillin resistant Staphylococcus aureus DM21455 in absence of 4% BSA by broth macrodilution method; type: functional
In short: (§1)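 Broth macrodilution MIC in Mueller Hinton broth following CLSI guidelines. Inoculum was prepared by direct colony suspension from an 18−20 h tryptic soy agar plate.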

Staphylococcus aureus [2] = test: Antimicrobial activity against methicillin resistant Staphylococcus aureus DM21455 in presence of 4% BSA by broth macrodilution method; type: functional
In short: (§2)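 MIC by CLSI broth macrodilution in Mueller Hinton broth, with BSA added to the bacterial suspension at a final 4% w/v. Inoculum was made by direct colony suspension from an 18−20 h tryptic soy agar plate.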

Staphylococcus aureus [3] = test: Antimicrobial activity against Staphylococcus aureus ATCC 29213 in absence of 4% BSA by broth macrodilution method; type: functional; in short: as §1
Staphylococcus aureus [4] = test: Antimicrobial activity against Staphylococcus aureus ATCC 29213 in presence of 4% BSA by broth macrodilution method; type: functional; in short: as §2
Staphylococcus aureus [5] = test: Antimicrobial activity against Staphylococcus aureus DM4001 by broth macrodilution method; type: functional; in short: as §1
Staphylococcus aureus [6] = test: Antimicrobial activity against methicillin resistant Staphylococcus aureus DM21455 by broth macrodilution method; type: functional; in short: as §1
Staphylococcus aureus [7] = test: Antimicrobial activity against methicillin resistant Staphylococcus aureus DM09809R by broth macrodilution method; type: functional; in short: as §1
Bacillus cereus = test: Antimicrobial activity against Bacillus cereus ATCC 11778 by broth macrodilution method; type: functional
In short: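 CLSI broth macrodilution in Mueller Hinton broth. Inoculum was made by direct colony suspension from colonies on an 18−20 h tryptic soy agar plate. The value is the MIC.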

[8] = Induction of hemolysis in New Zealand white rabbit RBC after 1 hr; type: cell-based, Oryctolagus cuniculus, Erythrocyte; settings: for HC50 at 1 h: New Zealand white, red blood cells (RBC)
In short: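 Fresh red blood cells isolated from New Zealand white rabbits. Lysis measured over a compound concentration series; HC50 taken as the concentration lysing 50% of RBCs.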

[9] = Selectivity index, ratio of HC50 for induction of hemolysis in New Zealand white rabbit RBC to MIC for Staphylococcus aureus DM4001
[10] = Selectivity index, ratio of HC50 for induction of hemolysis in New Zealand white rabbit RBC to MIC for Staphylococcus aureus DM21455
[11] = Selectivity index, ratio of HC50 for induction of hemolysis in New Zealand white rabbit RBC to MIC for Staphylococcus aureus DM09809R
[12] = Selectivity index, ratio of HC50 for induction of hemolysis in New Zealand white rabbit RBC to MIC for Bacillus cereus ATCC 11778
Enterococcus [13] = test: Antimicrobial activity against vancomycin-sensitive Enterococcus isolates by broth macrodilution method; type: functional
Enterococcus [14] = test: Antimicrobial activity against vancomycin-resistant Enterococcus isolates by broth macrodilution method; type: functional
Streptococcus = test: Antimicrobial activity against Streptococcus isolates by broth macrodilution method; type: functional
Corynebacterium jeikeium = test: Antimicrobial activity against Corynebacterium jeikeium isolates by broth macrodilution method; type: functional
Listeria monocytogenes = test: Antimicrobial activity against Listeria monocytogenes isolates by broth macrodilution method; type: functional
Enterococcus [15] = test: Bactericidal activity against vancomycin-resistant Enterococcus isolates assessed as reduction in bacterial count 2048 ug/mL after 2 hrs by cell counting based time assay; type: functional, organism-based
In short: (§3)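 Time-kill at 35 °C with colonies taken from an 18−20 h tryptic soy agar plate and suspended in CA-MHB at 10^5−10^6 CFU/mL, then drug added. Aliquots taken at set times were diluted 10-fold serially in D/E neutralization broth, spread on tryptic soy agar, incubated 48−72 h at 35 °C, and colonies counted. Strains: MRSA DM21455, vanA and vanB VRE.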

Enterococcus [16] = test: Bactericidal activity against vancomycin-resistant Enterococcus isolates assessed as reduction in bacterial count 2048 ug/mL after 24 hrs by cell counting based time assay; type: functional, organism-based; in short: as §3
Staphylococcus aureus [17] = test: Bactericidal activity against Staphylococcus aureus DM21455 assessed as reduction in bacterial count 2048 ug/mL after 24 hrs by cell counting based time assay; type: functional, organism-based; in short: as §3
Staphylococcus aureus [18] = test: Bactericidal activity against Staphylococcus aureus DM21455 assessed as reduction in bacterial count 2048 ug/mL after 2 hrs by cell counting based time assay; type: functional, organism-based; in short: as §3
[19] = Retention time of the compound; type: physicochemical
In short: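 Reverse-phase HPLC of 20 μL injections of a 10 μg/mL sample at 1 mL/min. Gradient: 5−55% ACN over 5 min, then 55−95% over 15 min.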

Work on `CCCCCCCCCC(=O)N[C@@H](Cc1c[nH]c2ccccc12)C(=O)N[C@H](CC(N)=O)C(=O)N[C@@H](CC(=O)O)C(=O)N[C@@H]1C(=O)NCC(=O)N[C@@H](CCCN)C(=O)N[C@@H](CC(=O)O)C(=O)N[C@H](C)C(=O)N[C@@H](CC(=O)O)C(=O)NCC(=O)N[C@H](CO)C(=O)N[C@@H]([C@H](C)CC(=O)O)C(=O)N[C@@H](CC(=O)c2ccccc2N)C(=O)O[C@@H]1C` yielded an MIC (Staphylococcus aureus [1]) of 0.39 µg/mL (≈ 0.241 µM), an MIC (Staphylococcus aureus [2]) of 6.25 µg/mL and an MIC (Staphylococcus aureus [3]) of 0.39 µg/mL (≈ 0.241 µM). For the same compound, the MIC (Staphylococcus aureus [4]) was 6.25 µg/mL.

For `N=C(N)NCCCCC(=O)Nc1cc(C(F)(F)F)cc(NC(=O)c2cc(C(=O)Nc3cc(C(F)(F)F)cc(NC(=O)CCCCNC(=N)N)c3O[C@@H]3CCNC3)ncn2)c1O[C@@H]1CCNC1` [BRILACIDIN], the MIC (Staphylococcus aureus [5]) was 4 µg/mL (≈ 4.27 µM), the MIC (Staphylococcus aureus [6]) was 4 µg/mL (≈ 4.27 µM) and the MIC (Staphylococcus aureus [7]) was 4 µg/mL (≈ 4.27 µM). For the same compound, the MIC (Bacillus cereus) was 4 µg/mL (≈ 4.27 µM), the HC50 at 1 h [8] was 175 µg/mL and the Selectivity Index [9] was 44. For the same compound, the Selectivity Index [10] was 44, the Selectivity Index [11] was 44 and the Selectivity Index [12] was 44.

In the case of `CN[C@H](CC(C)C)C(=O)N[C@H]1C(=O)N[C@@H](CC(N)=O)C(=O)N[C@H]2C(=O)N[C@H]3C(=O)N[C@H](C(=O)N[C@H](C(=O)O)c4cc(O)cc(O)c4-c4cc3ccc4O)[C@H](O)c3ccc(c(Cl)c3)Oc3cc2cc(c3O[C@@H]2O[C@H](CO)[C@@H](O)[C@H](O)[C@H]2O[C@H]2C[C@](C)(N)[C@H](O)[C@H](C)O2)Oc2ccc(cc2Cl)[C@H]1O` [VANCOMYCIN], the MIC (Enterococcus [13]) was 1 µg/mL (≈ 0.69 µM), the MIC (Enterococcus [14]) was 8 µg/mL (≈ 5.52 µM) and the MIC (Streptococcus) was 0.5 µg/mL (≈ 0.345 µM). The MIC (Corynebacterium jeikeium) was 0.5 µg/mL (≈ 0.345 µM), the MIC (Listeria monocytogenes) was 0.5 µg/mL (≈ 0.345 µM) and the Activity (Enterococcus [15]) was “inactive”. The Activity (Enterococcus [16]) was “inactive”, the Activity (Staphylococcus aureus [17]) was “inactive” and the Activity (Staphylococcus aureus [18]) was “inactive”. The MIC (Staphylococcus aureus [1]) was 0.78 µg/mL (≈ 0.538 µM), the MIC (Staphylococcus aureus [2]) was 0.78 µg/mL and the MIC (Staphylococcus aureus [3]) was 0.78 µg/mL (≈ 0.538 µM). The MIC (Staphylococcus aureus [4]) was 1.56 µg/mL.

In the case of `O=c1c2ccc(OCCCCBr)cc2oc2cc(OCCCCBr)cc(O)c12`, the MIC (Staphylococcus aureus [5]) was > 50 µg/mL.

`CCN(CC)CCCCOc1cc2oc3cc(OCCCCN(CC)CC)c(OC)c(CCC(C)C)c3c(=O)c2c(O)c1CCC(C)C` showed an MIC (Staphylococcus aureus [5]) of 3 µg/mL (≈ 4.48 µM).

With `COc1c(O)cc2oc3cc(O)c(CCC(C)C)c(O)c3c(=O)c2c1CCC(C)C` the MIC (Staphylococcus aureus [5]) was 50 µg/mL (≈ 121 µM).

For “H-GIGKFLKKAKKFGKAFVKILKK-NH2 [PEXIGANAN]”, the MIC (Staphylococcus aureus [5]) was 12.5 µg/mL, the MIC (Staphylococcus aureus [6]) was 12.5 µg/mL and the MIC (Staphylococcus aureus [7]) was 25 µg/mL. It also gave an MIC (Bacillus cereus) of 12.5 µg/mL, an HC50 at 1 h [8] of 120 µg/mL and a Selectivity Index [9] of 2. The Selectivity Index [10] was 2, the Selectivity Index [11] was 2 and the Selectivity Index [12] was 2. For the same compound, the MIC (Staphylococcus aureus [1]) was 12.5 µg/mL, the MIC (Staphylococcus aureus [2]) was 200 µg/mL and the MIC (Staphylococcus aureus [3]) was 12.5 µg/mL. It also gave an MIC (Staphylococcus aureus [4]) of 200 µg/mL.

In the case of `CCN(CC)CCCCOc1ccc2c(=O)c3c(O)cc(OCCCCN(CC)CC)cc3oc2c1`, the MIC (Staphylococcus aureus [5]) was > 50 µg/mL.

`CCOC(=O)[C@H](CCCNC(=N)N)NC(=O)COc1cc2oc3cc(OCC(=O)N[C@@H](CCCNC(=N)N)C(=O)OCC)c(OC)c(CC=C(C)C)c3c(=O)c2c(O)c1CC=C(C)C` gave an MIC (Staphylococcus aureus [5]) of 6 µg/mL (≈ 6.7 µM), an MIC (Staphylococcus aureus [6]) of 6 µg/mL (≈ 6.7 µM) and an MIC (Staphylococcus aureus [7]) of 12 µg/mL (≈ 13.4 µM). It also gave an MIC (Bacillus cereus) of 12 µg/mL (≈ 13.4 µM), an HC50 at 1 h [8] of 56 µg/mL and a Retention_time [19] of 8.38 min. For the same compound, the Selectivity Index [9] was 9, the Selectivity Index [10] was 9 and the Selectivity Index [11] was 5. The Selectivity Index [12] was 5.

`CCCCCCCCNCCC[C@@H](C)[C@H]1CC[C@H]2[C@H]3[C@H](OCCCN)C[C@H]4C[C@H](OCCCN)CC[C@]4(C)[C@H]3C[C@H](OCCCN)[C@]12C` showed an MIC (Staphylococcus aureus [5]) of 0.4 µg/mL (≈ 0.591 µM), an MIC (Staphylococcus aureus [6]) of 0.4 µg/mL (≈ 0.591 µM) and an MIC (Staphylococcus aureus [7]) of 0.4 µg/mL (≈ 0.591 µM). It also gave an MIC (Bacillus cereus) of 0.4 µg/mL (≈ 0.591 µM), an MHC ([8]; erythrocyte, 1 h) of 29 µg/mL and a Selectivity Index [9] of 73. The Selectivity Index [10] was 73, the Selectivity Index [11] was 73 and the Selectivity Index [12] was 73.
